The subject of one test is DLD-1. As to the kind of experiment: Concentration required to inhibit 50% of farnesylation of H-Ras in DLD-1 cells. As to conditions: Homo sapiens. Format: functional, cell-based.
In test [1] the target is Protein farnesyltransferase (Bos taurus, UniProt P29702+P49355). As to the kind of experiment: Inhibit of purified bovine Farnesyl protein transferase. Format: protein-complex assay. The procedure, abridged:
(§1)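 Isolated-enzyme inhibition assays (FPTase, and GGPTase I for the GGPTase lines) were run by a previously published method, with n=2 determinations per compound. The read-out is the IC50 in nM.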

Test [2] can be described thus: Concentration required to inhibit 50% of GGPTase enzyme activity. The procedure, abridged:
as §1

The structures appear in SMILES notation.

Regarding `N#Cc1ccc(Cn2cncc2CN(c2ccc(N3CCN(C(=O)c4ccc(Cl)s4)CC3)cc2)S(=O)(=O)c2ccccc2)cc1`, the IC50 in the test on DLD-1 came out at 200 nM.

In test [1], `N#Cc1ccc(Cn2cncc2CN(Cc2cccc(F)c2)c2ccc(N3CCN(C(=O)c4ccc(Cl)s4)CC3)cc2)cc1` gave an IC50 of 20 nM.

Molecule `O=C(c1ccc(Cl)s1)N1CCN(c2ccc(N(Cc3cnc[nH]3)S(=O)(=O)c3ccccc3)cc2)CC1` yielded an IC50 in test [1] of 600 nM.

Consider `COc1cccc(C(=O)N(Cc2cncn2Cc2ccc(C#N)cc2)c2ccc(N3CCN(C(=O)c4ccc(Cl)s4)CC3)cc2)c1`, for which the IC50 in test [2] amounted to 700 nM; in the test on DLD-1, 7 nM; in test [1], 2 nM.

With `O=S(=O)(c1ccccc1)N(Cc1c[nH]cn1)c1ccc(N2CCN(C(=S)Nc3ccccc3)CC2)cc1`, the half-maximal inhibitory concentration (IC50) was more than 1000 nM in test [2] and 600 nM in test [1].

As for `N#Cc1ccc(Cn2cncc2CN(C(=O)c2ccccc2)c2ccc(N3CCN(C(=O)c4ccc(Cl)s4)CC3)cc2)cc1`, the results for the IC50 (in test [2]; in the test with DLD-1) were more than 1000 nM and 3 nM, respectively.

Regarding `O=C(NC1CCCCC1)N1CCN(c2ccc(N(Cc3cnc[nH]3)S(=O)(=O)c3ccccc3)cc2)CC1`, the half-inhibitory concentration (IC50) in test [1] was determined as 1000 nM.

For `O=S(=O)(c1ccccc1)N(Cc1c[nH]cn1)c1ccc(N2CCN(C(=S)NCCc3ccccc3)CC2)cc1`, the IC50 in test [2] was more than 1000 nM; in test [1], 100 nM.

Regarding `COc1ccccc1C(=O)N(Cc1cncn1Cc1ccc(C#N)cc1)c1ccc(N2CCN(C(=O)c3ccc(Cl)s3)CC2)cc1`, the concentration for half-maximal inhibition (IC50) with DLD-1 is more than 10000 nM; in test [1], 2 nM.

In the case of `CC(C)C/N=C(\S)N1CCN(c2ccc(N(Cc3c[nH]cn3)S(=O)(=O)c3ccccc3)cc2)CC1`, the IC50 in test [2] was more than 1000 nM; in the test on DLD-1 it was 800 nM.

On to `O=C(NCc1ccccc1)N1CCN(c2ccc(N(Cc3cnc[nH]3)S(=O)(=O)c3ccccc3)cc2)CC1`, for which the IC50 in test [1] was found to be 600 nM. In other words, the sub-micromolar range.

With `O=S(=O)(c1ccccc1)N(Cc1c[nH]cn1)c1ccc(N2CCN(C(=S)NCc3ccccc3)CC2)cc1`, the values for the concentration for half-maximal inhibition (IC50) in test [2] and in test [1] were more than 1000 nM and 60 nM, respectively.

With `N#Cc1ccc(Cn2cncc2CN(C(=O)c2ccccc2F)c2ccc(N3CCN(C(=O)c4ccc(Cl)s4)CC3)cc2)cc1`, the 50% inhibitory concentration (IC50) in the test on DLD-1 amounted to 20 nM.

Consider `COc1ccc(C(=O)N(Cc2cncn2Cc2ccc(C#N)cc2)c2ccc(N3CCN(C(=O)c4ccc(Cl)s4)CC3)cc2)cc1`, for which the IC50 with DLD-1 was found to be 80 nM; in test [1] it was 2 nM.

Turning to `N#Cc1ccc(Cn2cncc2CN(C(=O)c2cccc(Cl)c2)c2ccc(N3CCN(C(=O)c4ccc(Cl)s4)CC3)cc2)cc1`, the results for the IC50 (in test [2]; in the test with DLD-1; in test [1]) were more than 1000 nM, 2 nM and 2 nM, respectively.

As for `O=S(=O)(c1ccccc1)N(Cc1c[nH]cn1)c1ccc(N2CCN(C(=S)NCC3CCCCC3)CC2)cc1`, the IC50 in test [2] is more than 1000 nM; in test [1] it was 30 nM.

Turning to `N#Cc1ccc(Cn2cncc2CN(C(=O)c2cccc(F)c2)c2ccc(N3CCN(C(=O)c4ccc(Cl)s4)CC3)cc2)cc1`, the IC50 in test [2] was more than 1000 nM; with DLD-1, 6 nM.

`N#Cc1ccc(Cn2cncc2CNc2ccc(N3CCN(C(=O)c4ccc(Cl)s4)CC3)cc2)cc1`: in test [1], the IC50 came out at 70 nM.

`O=S(=O)(c1ccccc1)N(Cc1c[nH]cn1)c1ccc(N2CCN(C(=S)NC3CCCCC3)CC2)cc1`: the IC50 in test [2] was more than 1000 nM; in the test on DLD-1, 1000 nM; in test [1] it was 20 nM.

Regarding `N#Cc1ccc(Cn2cncc2CN(Cc2ccc(F)cc2)c2ccc(N3CCN(C(=O)c4ccc(Cl)s4)CC3)cc2)cc1`, the IC50 in test [1] came to 70 nM.

With `O=C(Nc1ccccc1)N1CCN(c2ccc(N(Cc3cnc[nH]3)S(=O)(=O)c3ccccc3)cc2)CC1`, 1000 nM corresponded to half-maximal inhibition in test [1] (IC50).

As a reminder, the IC50 is the point on the concentration scale where inhibition reaches its midpoint. A lower IC50 goes with greater potency.

For the origin of these results see ChEMBL document CHEMBL1136706, “Synthesis and evaluation of a novel series of farnesyl protein transferase inhibitors as non-peptidic CAAX tetrapeptide analogues” (Bioorg Med Chem Lett, 2003).
